Experimental data gathered from unrelated publications.
Lines come from different studies, so protocols differ.
SLC22A8: Organic anion transporter 3 (SLC22A8, Homo sapiens, UniProt Q8TCC7)
AMY2: Pancreatic alpha-amylase (AMY2, Sus scrofa, UniProt P00690)
EPHA5: Ephrin type-A receptor 5 (EPHA5, Homo sapiens, UniProt P54756)
SIRT2: NAD-dependent protein deacetylase sirtuin-2 (SIRT2, Homo sapiens, UniProt Q8IXJ6)
RORC: Nuclear receptor ROR-gamma (RORC, Homo sapiens, UniProt P51449)
FES: Tyrosine-protein kinase Fes/Fps (FES, Homo sapiens, UniProt P07332)
polA: DNA polymerase I, thermostable (polA, Thermus aquaticus, UniProt P19821)
Maoa: Amine oxidase [flavin-containing] A (Maoa, Rattus norvegicus, UniProt P21396)
CDC7: Cell division cycle 7-related protein kinase (CDC7, Homo sapiens, UniProt O00311)

CCCCC(=O)N(Cc1ccc(-c2ccccc2-c2nnn[nH]2)cc1)[C@H](C(=O)O)C(C)C
IC50 (SLC22A8; transporter uptake, inhibitor): 250 nM

COc1ccc(S(=O)(=O)N/N=C2\C(=O)Nc3ccc([N+](=O)[O-])cc32)cc1
IC50 (AMY2; enzyme activity, inhibitor): 8200 nM

Cc1cnc(-c2ccc(-c3ccc(NC(=O)Nc4c(F)cc(F)cc4F)cc3F)c3c2C(=O)NC3)[nH]1
IC50 (Myosin-IIIb (MYO3B, Homo sapiens, UniProt Q8WXR4); enzyme activity, inhibitor): 4.2 nM

O=C1Nc2ccc(Cl)cc2/C1=N/NS(=O)(=O)c1cc(Cl)cc(Cl)c1O
IC50 (AMY2; enzyme activity, inhibitor): 1100 nM

CNC(=O)c1cc2c(Oc3ccc(NC(=O)C4(C(=O)Nc5ccc(F)cc5)CC4)cc3)ccnc2cc1OC
IC50 (EPHA5; enzyme activity, inhibitor, radiometric): 29 nM

N=C(CF)NCCCC[C@H](NC(=O)c1ccccc1)C(N)=O
IC50 (Protein-arginine deiminase type-3 (PADI3, Homo sapiens, UniProt Q9ULW8); enzyme activity, inhibitor): 64400 nM

CC(C)[C@H]1CC[C@H](C(=O)N[C@H](Cc2ccccc2)C(=O)O)CC1
IC50 (SLC22A8; transporter uptake, inhibitor): 860 nM

COc1ccc(S(=O)(=O)N/N=C2\C(=O)Nc3ccccc32)cc1
IC50 (AMY2; enzyme activity, inhibitor): 11600 nM

C=C(NC(=O)[C@H](CCCCNC(=S)CCCCCCCCCCCCC)NS(C)(=O)=O)C(=O)N[C@@H](CCCNC(=N)N)C(N)=O
IC50 (SIRT2; enzyme activity, inhibitor): 30 nM

OC[C@@H]1[C@@H](O)[C@H](O)[C@@H](O)[C@@H]2O[C@H]12
IC50 (Beta-glucosidase (GBA2, Homo sapiens, UniProt Q9HCG7); enzyme activity, inhibitor; pH 7, lysate): 7480 nM

COc1cccnc1COc1ccc2c(c1)N(S(=O)(=O)c1cccc(C(F)(F)F)c1)CC2
IC50 (RORC; ligand displacement, radioligand): 85 nM

C=CC(=O)Nc1cc(Nc2nccc(Nc3cc(Cl)c(F)cc3C(C)(C)O)n2)c(OC)cc1N1CC[C@@H](N(C)C)C1
IC50 (FES; enzyme activity, inhibitor; with preincubation): 1760 nM

O=C(O)C1=CC(=C(c2ccc(O)c(C(=O)O)c2)c2ccc(O)c(C(=O)O)c2)C=CC1=O
IC50 (Flap endonuclease 1 (Homo sapiens, UniProt P39748); enzyme activity, inhibitor; with preincubation): 540 nM

COc1cccc(S(=O)(=O)N2CCc3ccc(OCc4c(F)cccc4Cl)cc32)c1
IC50 (RORC; ligand displacement, radioligand): 250 nM

O=C(O)CNC(=O)C(=O)O
IC50 (Hypoxia-inducible factor 1-alpha inhibitor (HIF1AN, Homo sapiens, UniProt Q9NWT6); enzyme activity, inhibitor, mass spectrometry): < 1000 nM

COC(=O)c1cc2ccc(O)cc2oc1=O
IC50 (polA; enzyme activity, inhibitor): 129000 nM

C=C(C)[C@@H]1CCC(C)=C[C@H]1c1c(O)cc(CCCCC)cc1O
IC50 (Prostaglandin E synthase (PTGES, Homo sapiens, UniProt O14684); enzyme activity, inhibitor): > 10000 nM

CCCCCCCCCCCCNC(=S)NCCCC[C@H](NC(=O)OCc1ccccc1)C(=O)N[C@@H](C)C(=O)N[C@@H](CCCNC(=N)N)C(N)=O
IC50 (SIRT2; enzyme activity, inhibitor): 140 nM

Cc1ccc2cc(C=NN=C3CS(=O)(=O)N(C)c4ccccc43)c(Cl)nc2c1
IC50 (Maoa; enzyme activity, inhibitor, fluorescence): 1820 nM

O=S(=O)(c1ccnc(C(F)(F)F)c1)N1CCc2ccc(OCc3c(F)cccc3Cl)cc21
IC50 (RORC; ligand displacement, radioligand): 230 nM

CC(C)[C@@H](N)c1nc2cc(-c3ccncc3F)sc2c(=O)[nH]1
IC50 (CDC7; enzyme activity, inhibitor): 1470 nM

O=S(=O)(c1cccc(C(F)(F)F)c1)N1CCc2ccc(OCc3c(Cl)cncc3Cl)cc21
IC50 (RORC; ligand displacement, radioligand): 180 nM

CCn1ncc2c1-c1cnc(N)c(c1)O[C@H](C)c1cc(F)ccc1-c1nn(C)nc1C2
IC50 (FES; enzyme activity, inhibitor, radiometric): 258 nM

CC(C)[C@H](N)c1nc2cc(-c3ccnc(F)c3)sc2c(=O)[nH]1
IC50 (CDC7; enzyme activity, inhibitor): 71.7 nM

O=c1oc(Cl)c(Cl)c2ccccc12
IC50 (Rhomboid protease GlpG (glpG, Escherichia coli, UniProt P09391); enzyme activity, inhibitor): 11000 nM

O=S(=O)(c1cccc(C(F)(F)F)c1)N1c2cc(OCc3c(F)cncc3Cl)ccc2CC1C(F)(F)F (centres unmarked)
IC50 (RORC; ligand displacement, radioligand): 290 nM

O=C(NO)c1ccc(CN(c2cnccn2)c2cnccn2)cc1
IC50 (SIRT2; enzyme activity, inhibitor, fluorescence): > 10000 nM

O=S(=O)(c1cccc(-c2ccccc2)c1)N1CCc2ccc(OCc3c(F)cccc3Cl)cc21
IC50 (RORC; ligand displacement, radioligand): 250 nM

CCCCCCCCCCCCNC(=S)NCCCC[C@H](NC(=O)OCc1ccccc1)C(=O)N[C@@H](Cc1c[nH]c2ccccc12)C(=O)N[C@@H](CCNC(=N)N)C(N)=O
IC50 (SIRT2; enzyme activity, inhibitor): 160 nM

COc1cc(N2CCN(C)CC2)ccc1Nc1ncc2c(n1)N(C)c1ccccc1C(=O)N2
IC50 (Serine/threonine-protein kinase DCLK1 (DCLK1, Homo sapiens, UniProt O15075); enzyme activity, inhibitor, mobility shift): > 1000 nM

O=S(=O)(c1cccc(C(F)(F)F)c1)N1c2cc(OCc3c(F)cccc3Cl)ccc2CC1C(F)(F)F (centres unmarked)
IC50 (RORC; ligand displacement, radioligand): 190 nM

CCCCCCCCCCCCNC(=S)NCCCC[C@H](NC(=O)OCc1ccccc1)C(=O)N[C@@H](Cc1c[nH]c2ccccc12)C(=O)N[C@@H](CCCCNC(=N)N)C(N)=O
IC50 (SIRT2; enzyme activity, inhibitor): 210 nM

O=C(O)CSc1nnc(Br)n1-c1ccc(C2CC2)c2ccccc12
IC50 (SLC22A8; transporter uptake, inhibitor, radiometric; 1 h, oocytes): 3500 nM

O=S(=O)(c1cccc(C(F)(F)F)c1)N1CCc2ccc(OCc3ccccc3OC(F)(F)F)cc21
IC50 (RORC; ligand displacement, radioligand): 290 nM

CC(=NN=C1CS(=O)(=O)N(C)c2ccccc21)c1ccc(Cl)s1
IC50 (Maoa; enzyme activity, inhibitor, fluorescence): 1520 nM

O=c1oc2c(O)c(O)cc3c(=O)oc4c(O)c(O)cc1c4c23
IC50 (Genome polyprotein, protease (Hepatitis C virus genotype 1b, UniProt Q9WMX2); enzyme activity, inhibitor, fluorescence): ~1000 nM

CC(=NN=C1CS(=O)(=O)N(C)c2ccccc21)c1ccc(C)s1
IC50 (Maoa; enzyme activity, inhibitor, fluorescence): 1270 nM

O=C(O)CCc1nc(-c2ccccc2)c(-c2ccccc2)o1
IC50 (SLC22A8; transporter uptake, inhibitor): 870 nM

CCCCCCCCCCCCNC(=S)NCCCC[C@H](NS(C)(=O)=O)C(=O)N[C@H](C)C(=O)N[C@@H](CCCNC(=N)N)C(=O)N1CCOCC1
IC50 (SIRT2; enzyme activity, inhibitor): 90 nM

CCCCCCCCCCCCCCCCCC(=O)Oc1ccc2ccc(=O)oc2c1
IC50 (polA; enzyme activity, inhibitor): > 200000 nM

O=C(O)c1ccnc2c(O)cccc12
IC50 (Lysine-specific demethylase 4D (KDM4D, Homo sapiens, UniProt Q6B0I6); enzyme activity, inhibitor, AlphaScreen): 7300 nM

CN1CCN(c2ccc(Nc3ncc4cc(C#N)c(=O)n(C5CCCC5)c4n3)cc2)CC1
IC50 (EPHA5; enzyme activity, inhibitor): 408 nM

CCCCCCCCNC(=S)NCCCC[C@H](NS(C)(=O)=O)C(=O)N[C@H](C)C(=O)N[C@@H](CCCNC(=N)N)C(N)=O
IC50 (SIRT2; enzyme activity, inhibitor): 400 nM

COc1ccc(S(=O)(=O)N/N=C2\C(=O)Nc3ccc(Cl)cc32)cc1
IC50 (AMY2; enzyme activity, inhibitor): 13100 nM
